The text below walks through data of article PMC3329872 (Bioorganic & medicinal chemistry letters, 2012).

For one assay, the target named is T1, trypsin (Bos taurus, UniProt P00760).
T1 sequence (P00760 24-246): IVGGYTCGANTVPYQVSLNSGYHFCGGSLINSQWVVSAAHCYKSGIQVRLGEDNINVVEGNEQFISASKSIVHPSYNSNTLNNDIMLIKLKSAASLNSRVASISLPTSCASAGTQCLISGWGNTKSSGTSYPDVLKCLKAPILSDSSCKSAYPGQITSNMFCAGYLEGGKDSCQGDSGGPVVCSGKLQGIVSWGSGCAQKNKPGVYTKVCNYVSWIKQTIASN
The experiment in a line: Trypsin enzymatic inhibition assay. It is filed as biochemical. In short, it runs like this:
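Chromogenic substrate level was chosen from the Km determination. Rate of absorbance change at 405 nm was recorded immediately after enzyme addition. Velocities at various inhibitor concentrations were fitted to a 4-parameter logistic equation.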

In the next assay the test system is U87 glioma cells. Kind of assay: Cell death assay: lactate dehydrogenase. It counts as cell-based. The conditions noted are these: LDH assay, human U87 glioma cells; concentration and time given in the cell. In short, it runs like this:
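U87 glioma cells plated at ten thousand per well and exposed to test compound for 24–48 h at 37°C, 5% CO2. Cell death read as cytosolic LDH released from dying cells, measured with a commercial LDH kit per the manufacturer's protocol.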

Assay [1] has as its target T2, plasmin (Homo sapiens, UniProt P00747). The experiment in a line: Plasmin enzymatic inhibition assay. It is filed as biochemical.
For a further assay, the target named is tPA (Homo sapiens, UniProt P00750). The conditions noted are these: read-out: tPA IC50; cited from earlier work.
Assay [2] relates to human malignant glioma cells. The conditions noted are these: cited from earlier work.
In assay [3] the target is T2, plasmin. Conditions: read-out: plasmin IC50; cited from earlier work.
Setting [4] is: read-out: Plasmin IC50, 22°C, pH 7.4, substrate tosyl-Gly-Pro-Lys-pNA.

pIC50: −log10 of the molar value. Several values for one entry are separate records, joined by “and”; a condition that tells them apart may be missing. Equal entries are not always repeated. Entries after “also recorded” stand apart in the source; their conditions may differ. Where two headings read alike, the source gives them in different places.

T2 sequence (P00747 581-810 limits assumed, species assumed): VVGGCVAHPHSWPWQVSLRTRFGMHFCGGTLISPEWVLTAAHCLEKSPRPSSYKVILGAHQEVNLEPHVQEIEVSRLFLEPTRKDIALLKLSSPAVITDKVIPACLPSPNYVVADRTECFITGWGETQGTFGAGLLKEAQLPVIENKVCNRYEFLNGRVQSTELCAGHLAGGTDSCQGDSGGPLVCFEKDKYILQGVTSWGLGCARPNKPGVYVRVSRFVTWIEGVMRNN
T2 sequence (P00747 97-580 partner limits assumed, species assumed): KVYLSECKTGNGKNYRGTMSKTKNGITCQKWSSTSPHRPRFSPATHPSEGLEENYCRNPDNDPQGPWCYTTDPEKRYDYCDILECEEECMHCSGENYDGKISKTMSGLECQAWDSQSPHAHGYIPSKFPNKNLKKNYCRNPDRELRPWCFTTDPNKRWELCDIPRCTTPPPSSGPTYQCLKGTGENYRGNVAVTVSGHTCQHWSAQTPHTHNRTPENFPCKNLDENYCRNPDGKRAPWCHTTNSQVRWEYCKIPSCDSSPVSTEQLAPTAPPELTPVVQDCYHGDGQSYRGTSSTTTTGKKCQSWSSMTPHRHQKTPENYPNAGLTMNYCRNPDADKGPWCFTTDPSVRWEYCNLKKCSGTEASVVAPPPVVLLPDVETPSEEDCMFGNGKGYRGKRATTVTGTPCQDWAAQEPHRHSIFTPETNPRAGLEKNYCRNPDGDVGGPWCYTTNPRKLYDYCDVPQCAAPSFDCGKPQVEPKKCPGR
Chain of tPA (P00750 36-562, species assumed): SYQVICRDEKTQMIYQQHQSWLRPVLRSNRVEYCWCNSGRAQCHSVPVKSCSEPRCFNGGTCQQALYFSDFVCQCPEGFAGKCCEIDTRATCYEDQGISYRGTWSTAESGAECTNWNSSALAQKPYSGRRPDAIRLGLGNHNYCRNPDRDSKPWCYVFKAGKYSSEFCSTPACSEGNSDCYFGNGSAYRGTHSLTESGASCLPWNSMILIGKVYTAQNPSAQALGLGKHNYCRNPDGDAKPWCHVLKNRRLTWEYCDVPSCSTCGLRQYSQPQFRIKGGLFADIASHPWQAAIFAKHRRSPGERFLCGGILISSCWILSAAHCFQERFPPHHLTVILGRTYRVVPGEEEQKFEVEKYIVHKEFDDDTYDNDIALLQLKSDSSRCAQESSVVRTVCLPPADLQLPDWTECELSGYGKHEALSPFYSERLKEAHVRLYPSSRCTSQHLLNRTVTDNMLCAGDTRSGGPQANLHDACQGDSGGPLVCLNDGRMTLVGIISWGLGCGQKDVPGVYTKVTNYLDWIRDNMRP

For the compound `NC(N)=NC(=O)c1ncc(NCC(=O)O)nc1N` [Compound 1-H], the negative logarithm of the IC50 (pIC50) (as a rule, the IC50 on a negative log10 scale, so that one unit is a factor of ten) on trypsin was under 3.60. Besides, in the assay on U87 glioma cells, the Cytoxicity result is “Not cytotoxic”.

Compound `N=C(N)NC(=O)c1nc(Cl)c(NCC(=O)O)nc1N` [Compound 1] showed a pIC50 on trypsin of under 3.60. For the same compound, the Cytoxicity entry in the assay with U87 glioma cells was “do not demonstrate glioma cytotoxicity; also recorded: Not cytotoxic”.

At trypsin, `N=C(N)c1ncc(NCC(=O)O)nc1N` [Compound 2-H] gave a pIC50 of under 3.60. In addition, the Cytoxicity result with U87 glioma cells is reported as “Not cytotoxic”.

With `N=C(N)c1nc(Cl)c(NCC(=O)O)nc1N` [Compound 2], the pIC50 at plasmin [1] (setting [4]) and against trypsin was under 3.60 throughout. Also, in the assay with U87 glioma cells, the Cytoxicity entry was “do not demonstrate glioma cytotoxicity; also recorded: Not cytotoxic”.

The compound `N/C(=N\O)c1nc(Cl)c(NCC(=O)OCc2ccccc2)nc1N` [Compound 7] had a pIC50 on trypsin of under 3.60. For the same compound, in the assay on U87 glioma cells, the Cytoxicity entry was “Not cytotoxic”.

In the case of `N/C(=N\O)c1ncc(NCC(=O)O)nc1N` [Compound 8-H], the figures for the pIC50 on plasmin [1] and at trypsin were 3.64 and under 3.60, respectively. In addition, in the assay with U87 glioma cells, the Cytoxicity entry was “Not cytotoxic”.

For `N/C(=N\O)c1nc(Cl)c(NCC(=O)O)nc1N` [Compound 8], on trypsin, the pIC50 is under 3.60. In addition, in the assay with U87 glioma cells, the Cytoxicity result is listed as “Not cytotoxic”.

`N=C(N)c1nc(Cl)c(NCC(=O)OCc2ccccc2)nc1N` [Compound 11] had a negative logarithm of the IC50 (pIC50) at trypsin of under 3.60. For the same compound, the Cytoxicity result with U87 glioma cells is “cytotoxic and 50% cytotoxic at 250μM by 72h”.

As for `NC(=O)c1nc(Cl)c(NCC(=O)OCc2ccccc2)nc1N` [Compound 12], the values for the pIC50 at plasmin [1] (setting [4]) and against trypsin were under 3.82 and under 3.60, respectively. Further, the Cytoxicity entry in the assay on U87 glioma cells is given as “Not cytotoxic”.

With `NC(N)=NC(=O)c1nc(Cl)c(NCC(=O)OCc2ccccc2)nc1N` [Compound 14], the negative logarithm of the IC50 (pIC50) at trypsin is under 3.60. The Cytoxicity entry with U87 glioma cells is “cytotoxic and 50% cytotoxic at 100μM by 24h”.

With `N=C(N)NC(=O)c1nc(Cl)c(N)nc1N` [amiloride, 3,5 diamino-6-chloro-N-(diaminomethylene) pyrazinecarboximide], the values for the pIC50 at tPA, on trypsin and at plasmin [3] were under 3.00, under 3.60 and under 3.00, respectively. In assay [2], the “concentration causing caspase-independent, non-apoptotic cell death” value is ~ 200 μM. Besides, the Cytoxicity in the assay on U87 glioma cells is recorded as 50% cytotoxic at 250μM by 24h.
